The text below walks through data of ChEMBL document CHEMBL1140815, “Synthesis and structure-activity relationship studies of tyrosine-based antagonists at the human P2X7 receptor” (Bioorg Med Chem Lett, 2008).

Test [1] relates to THP-1. As to the kind of experiment: Inhibition of BzATP-stimulated IL1-beta release in human THP1 cells at 1 uM by ELISA. In kind it is functional. On the technique in general: In an ELISA, binding on a coated surface is turned into a signal by an enzyme label.
For test [2], the system named is THP-1. The test can be described thus: Inhibition of BzATP-stimulated IL1-beta release in human THP1 cells by ELISA. The class given is functional, cell-based. An outline of the steps:
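Compound given as a 30 min pretreatment, then 1 mM BzATP for 30 min. Mature IL-1β in the centrifuged supernatant quantified by ELISA.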

Test [3] has as its target T1, P2X purinoceptor 7 (Homo sapiens, UniProt Q99572).
T1 sequence (Q99572 whole entry): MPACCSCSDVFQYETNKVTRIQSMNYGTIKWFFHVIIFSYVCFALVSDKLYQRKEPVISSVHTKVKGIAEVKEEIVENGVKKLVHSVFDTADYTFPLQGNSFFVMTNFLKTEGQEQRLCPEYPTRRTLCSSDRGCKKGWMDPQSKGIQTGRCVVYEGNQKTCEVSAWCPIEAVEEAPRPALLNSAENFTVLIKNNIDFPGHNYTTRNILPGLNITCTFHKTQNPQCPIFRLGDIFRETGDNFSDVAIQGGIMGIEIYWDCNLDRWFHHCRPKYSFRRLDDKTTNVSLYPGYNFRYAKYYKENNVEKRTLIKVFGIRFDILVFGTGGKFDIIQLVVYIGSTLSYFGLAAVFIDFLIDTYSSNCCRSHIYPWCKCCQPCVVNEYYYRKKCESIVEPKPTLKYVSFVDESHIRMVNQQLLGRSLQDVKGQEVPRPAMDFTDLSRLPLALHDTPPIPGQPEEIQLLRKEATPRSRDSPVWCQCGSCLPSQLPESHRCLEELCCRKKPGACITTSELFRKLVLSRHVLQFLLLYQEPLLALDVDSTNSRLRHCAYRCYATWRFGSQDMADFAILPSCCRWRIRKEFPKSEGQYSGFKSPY
As to the kind of experiment: Antagonist activity at human purinergic P2X7 receptor expressed in HEK293 cells assessed as inhibition of BzATP-induced ethidium bromide uptake. In kind it is functional, cell-based. An outline of the steps: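 Adherent HEK293 cells stably expressing human P2X7, resuspended at 2.5×10^6 cells/ml in HEPES salt solution (mM: ethidium bromide 0.1, EDTA 1, glucose 5, HEPES 20, KCl 140; pH 7.4). Cells added to compound-containing wells, then BzATP; 37°C for 120 min. Ethidium accumulation read by fluorescence (ex 530/em 590). IC50 from concentration–response curves; mean ± SD, 3–11 repeats.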

In test [4] the target is T2, P2X purinoceptor 7 (Homo sapiens) (UniProt Q99572).
T2 sequence (whole entry): T1 sequence (Q99572 whole entry)
As to the kind of experiment: Antagonist activity at human purinergic P2X7 receptor expressed in HEK293 cells assessed as inhibition of BzATP-induced ethidium bromide uptake at 10 uM. The class given is functional, cell-based.

Test [5] deals with T1, P2X purinoceptor 7. The test can be described thus: Antagonist activity at human purinergic P2X7 receptor expressed in HEK293 cells assessed as inhibition of ATP-induced K(+) efflux. In kind it is functional, cell-based.

Each structure is given as a SMILES string. pIC50: −log10 of the molar value.

With `CN([C@@H](Cc1ccc(OS(=O)(=O)c2cccc3cnccc23)cc1)C(=O)N1CCN(c2ccccc2)CC1)S(=O)(=O)c1cccc2cnccc12`, the inhibition – broadly, how much of the control response was suppressed – at 1 µM in the test on THP-1 [1] came out at 83%. The results for the pIC50 in the test on THP-1 [2] and on P2X purinoceptor 7 [3] were 6.73 and 6.76, respectively.
For `Cc1ccc(S(=O)(=O)Oc2ccc(C[C@H](NC(=O)OCc3ccccc3)C(=O)N3CCN(C(=O)c4ccccc4)[C@@H](C)C3)cc2)cc1`, in the test with THP-1 [1], 1 µM produced 69% inhibition. Moreover, the pIC50 (commonly the IC50 on a negative log10 scale, so that one unit is a factor of ten) at P2X purinoceptor 7 [3] was 6.59.
On the same counts, the results for `Cc1ccc(S(=O)(=O)Oc2ccc(C[C@@H](C(=O)N3CCN(C(=O)c4ccccc4)CC3)N(C)C(=O)OCc3ccccc3)cc2)cc1` are 47% and 5.87.
On the same counts, the results for `Cc1ccc(S(=O)(=O)Oc2ccc(C[C@H](NC(=O)OCc3ccccc3)C(=O)N3CCN(C(=O)c4ccccc4)[C@H](C)C3)cc2)cc1` are 65% and 6.59.
On the same counts, the results for `O=C(N[C@@H](Cc1ccc(OS(=O)(=O)c2ccc([N+](=O)[O-])cc2)cc1)C(=O)N1CCN(C(=O)c2ccccc2)CC1)OCc1ccccc1` are 48% and 6.93.
`Cc1ccc(S(=O)(=O)Oc2ccc(C[C@H](NC(=O)OCc3ccccc3)C(=O)N3CCN(C(=O)c4ccccc4)CC3)cc2)cc1` yielded an inhibition at 1 µM in the test with THP-1 [1] of 70%. Also, the pIC50 at P2X purinoceptor 7 [3] is 6.22.
Turning to `C[C@H]1CN(C(=O)[C@H](Cc2ccc(OS(=O)(=O)c3ccc(I)cc3)cc2)NC(=O)OCc2ccccc2)CCN1C(=O)c1ccc(N(C)C)cc1`, the inhibition in test [4] came out at 55%. Further, in the test with THP-1 [1], at 1 µM the inhibition was 61%.
Turning to `CC(C)(C)OC(=O)N1CCN(C(=O)[C@H](Cc2ccc(OS(=O)(=O)c3cccc4cnccc34)cc2)NS(=O)(=O)c2cccc3cnccc23)CC1`, the pIC50 at P2X purinoceptor 7 [5] is 7.40.
Turning to `CC(C)(C)OC(=O)N1CCN(C(=O)[C@H](Cc2ccc(OS(=O)(=O)c3ccc(CBr)cc3)cc2)NC(=O)OCc2ccccc2)CC1`, in the test on THP-1 [1], at 1 µM the inhibition was 52%. Also, the pIC50 at P2X purinoceptor 7 [3] is 5.61.
The molecule `Cc1ccc(S(=O)(=O)Oc2ccc(C[C@H](NC(=O)OCc3ccccc3)C(=O)N3CCN(C(=O)c4ccc(Br)cc4)CC3)cc2)cc1` displayed an inhibition at 1 µM in the test on THP-1 [1] of 78%. Further, the pIC50 was 6.06 in the test on THP-1 [2] and 6.32 at P2X purinoceptor 7 [3].
On to `Cc1ccc(S(=O)(=O)Oc2ccc(C[C@H](NC(=O)OCc3ccccc3)C(=O)N3CCN(C(=O)c4ccc(N(C)C)cc4)[C@@H](C)C3)cc2)cc1`, for which the inhibition in test [4] amounted to 54%. In the test with THP-1 [1], 1 µM produced 68% inhibition.
`Cc1ccc(S(=O)(=O)Oc2ccc(C[C@H](NC(=O)OCc3ccccc3)C(=O)N3CCN(C(=O)c4ccc(F)cc4)CC3)cc2)cc1` yielded an inhibition at 1 µM with THP-1 [1] of 68%. The pIC50 at P2X purinoceptor 7 [3] was 6.50.
`Cc1ccc(S(=O)(=O)Oc2ccc(C[C@H](NC(=O)OCc3ccccc3)C(=O)N3CCN(C(=O)OC(C)(C)C)CC3)cc2)cc1` yielded an inhibition at 1 µM in the test with THP-1 [1] of 72%. The pIC50 on P2X purinoceptor 7 [3] is 5.81.
On the same counts, the results for `CC(C)(C)OC(=O)N1CCN(C(=O)[C@H](Cc2ccc(OS(=O)(=O)c3ccc(Br)cc3)cc2)NC(=O)OCc2ccccc2)CC1` are 68% and 6.29.
`Cc1ccc(S(=O)(=O)Oc2ccc(C[C@H](NC(=O)OCc3ccccc3)C(=O)N3CCN(C(=O)c4ccc(C(F)(F)F)cc4)CC3)cc2)cc1` yielded an inhibition at 1 µM with THP-1 [1] of 65%. Further, the pIC50 on P2X purinoceptor 7 [3] was 6.14.
Regarding `Cc1ccc(S(=O)(=O)Oc2ccc(C[C@H](NC(=O)OCc3ccccc3)C(=O)N3CCN(C(=O)c4ccc(N(C)C)cc4)CC3)cc2)cc1`, the inhibition at 1 µM in the test with THP-1 [1] stood at 65%. For the same molecule, the pIC50 on P2X purinoceptor 7 [3] was 5.70.
On the same counts, the results for `CC(C)(C)OC(=O)N1CCN(C(=O)[C@H](Cc2ccc(OS(=O)(=O)c3ccc(I)cc3)cc2)NC(=O)OCc2ccccc2)CC1` are 72% and 5.45.
The like results for `CC(C)(C)OC(=O)N1CCN(C(=O)[C@H](Cc2ccc(OS(=O)(=O)c3ccc(C#N)cc3)cc2)NC(=O)OCc2ccccc2)CC1` were, in that order, 60% and 6.11.
On the same counts, the results for `C[C@H]1CN(C(=O)[C@H](Cc2ccc(OS(=O)(=O)c3ccc(C#N)cc3)cc2)NC(=O)OCc2ccccc2)CCN1C(=O)c1ccc(N(C)C)cc1` are 59% and 6.27.
Turning to `Cc1ccc(S(=O)(=O)Oc2ccc(C[C@H](NC(=O)OCc3ccccc3)C(=O)N3CCN(C(=O)c4ccccc4)C[C@@H]3C)cc2)cc1`, the inhibition at 1 µM in the test on THP-1 [1] amounted to 45%. In addition, at P2X purinoceptor 7 [3], the pIC50 was 6.30.
The like results for `Cc1ccc(S(=O)(=O)Oc2ccc(C[C@@H](NC(=O)OCc3ccccc3)C(=O)N3CCN(C(=O)OC(C)(C)C)CC3)cc2)cc1` were, in that order, 56% and 6.06.
As for `O=C(N[C@@H](Cc1ccc(OS(=O)(=O)c2ccc(NC(=S)NCCCCNC(=S)Nc3ccc(S(=O)(=O)Oc4ccc(C[C@H](NC(=O)OCc5ccccc5)C(=O)N5CCN(C(=O)c6ccccc6)CC5)cc4)cc3)cc2)cc1)C(=O)N1CCN(C(=O)c2ccccc2)CC1)OCc1ccccc1`, in test [4], the inhibition was 28%. In addition, in the test with THP-1 [1], testing at 1 µM gave an inhibition of 37%.
`CC(C)(C)OC(=O)N1CCN(C(=O)[C@H](Cc2ccc(OS(=O)(=O)c3ccc(OC(F)(F)F)cc3)cc2)NC(=O)OCc2ccccc2)CC1` yielded an inhibition at 1 µM in the test with THP-1 [1] of 46%. The pIC50 at P2X purinoceptor 7 [3] is 6.14.
Take `CC(C)(C)OC(=O)N1CCN(C(=O)[C@H](Cc2ccc(OS(=O)(=O)c3ccc(F)cc3)cc2)NC(=O)OCc2ccccc2)CC1`: at 1 µM the inhibition in the test on THP-1 [1] was 56%. Further, the pIC50 on P2X purinoceptor 7 [3] was 5.23.
